Laboratory results from publication PMC12707241 (RSC Chemical Biology, 2025).
Like-named read-outs stand apart in the source and are kept apart here.

Experiments:
SIRT5 [1] = conditions: cited from earlier work
SIRT5 [2] = conditions: cited from earlier work; remark: listed apart in the source
HEK293 cells = assay: Intracellular NAD+ level, HEK293 cells; assay type: cell-based, human; conditions: HEK293, 1 mM, 6 h
Procedure, shortened: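 HEK293 cells (DMEM, 10% FBS, 37 °C, 5% CO2) incubated with 1 mM NR or NARH for 6 h. Harvested, counted by hemocytometer, pelleted, and extracted in ice-cold 7% perchloric acid (three vortex/ice-sonication cycles). NAD+ measured by enzymatic cycling assay. Three independent experiments ± SD; Student's t-test.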

[3] = physiological NAM concentrations

Row | SMILES | effect on deacetylase activity of SIRT5 (SIRT5 [1]; [3]) | effect on desuccinylase activity of SIRT5 (SIRT5 [2]; [3]) | effect on deacetylase activity of SIRT5 (SIRT5 [1]) | intracellular NAD+ content (HEK293 cells) | effect on desuccinylase activity of SIRT5 (SIRT5 [2])
1 | NC(=O)c1cccnc1 [NAM, nicotinamide] | negligible changes | potently inhibit | – | – | –
2 | NC(=O)c1ccc[n+]([C@@H]2O[C@H](CO)[C@@H](O)[C@H]2O)c1 [NR, nicotinamide riboside] | – | – | selectively activates | nearly two-fold increase | negligible changes
